The values that follow come from ChEMBL document CHEMBL5712095, “The UVSSA complex alleviates MYC-driven transcription stress” (J Cell Biol, 2021).

Calls of active or inactive are those of the source. The calls are words filed in the database; no cut-off is given here.

What all share (format): cell-based
Series [1] concerns MCF10. As to the kind of experiment: Inhibition of DNA replicative polymerase in human MCF10A cells with UVSSA knockdown assessed as increase in MYC ON/MYC OFF survival ratio at 50 ng/ml administered every 48 to 72 hrs over 26 days by FBCS assay. The conditions noted are these: time 26.0 day. The essentials: (§1)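 FBCS: 250,000 shUVSSA-4 or shCONTROL MCF10A-MYC-ER cells coplated with 250,000 shRNA-free cells. Given 1 µg/ml doxycycline, 200 nM 4OHT or ethanol vehicle, and aphidicolin (top dose 50 ng/ml) or vehicle every 48–72 h for 26 d. Fluorescent fraction measured by flow cytometry at each passage; MYC ON/MYC OFF ratio calculated; n = 3.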

Series [2] deals with MCF10. As to the kind of experiment: Inhibition of DNA replicative polymerase in human MCF10A cells with UVSSA knockdown assessed as transiently alleviation of synthetic sickness phenotype at 50 ng/ml administered every 48 to 72 hrs over 26 days by FBCS assay. The settings on record: time 26.0 day. The essentials:
as §1

Series [3] deals with Ubiquitin carboxyl-terminal hydrolase 7 (Homo sapiens) (UniProt Q93009). As to the kind of experiment: Inhibition of USP7 in human MCF10A-MYC-ER cells assessed as increase in sensitization of MYC expressing cells up to 4 uM by MTT assay relative to control. The settings on record: MCF10.
For series [4] the target is unchanged. As to the kind of experiment: Inhibition of USP7 in human MCF10A-MYC-ER cells assessed as increase in sensitization of MYC expressing cells up to 4 uM by Clonogenic assays relative to control. The conditions noted are these: MCF10. The essentials: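 Clonogenic assay: MCF10A-MYC-ER cells plated at 500 per 100-mm dish with 200 nM 4OHT or vehicle. Next day, P5091 at 0–4 µM for 24 h, then medium with 4OHT or vehicle for 10 d at 37°C. Colonies methanol-fixed, crystal violet-stained and counted; percentage survival from colony number; unpaired t test, n = 4.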

The nature of series [5]: Toxicity in human MCF10A cells with UVSSA knockdown assessed as increase in MYC ON/MYC OFF survival ratio at 100 ng/ml administered every 48 to 72 hrs over 14 days by FBCS assay. The conditions noted are these: mcf10, 336 h, time 14 day.
For series [6], the system named is MCF10. As to the kind of experiment: Inhibition of RNA polymerase 2 in human MCF10A cells with UVSSA knockdown assessed as increase in MYC ON/MYC OFF survival ratio at 100 ng/ml administered every 48 to 72 hrs over 14 days by FBCS assay. The conditions noted are these: time 14.0 day.
Series [7] deals with MCF10. As to the kind of experiment: Inhibition of RNA polymerase 2 in human MCF10A cells with UVSSA knockdown assessed as transiently alleviation of synthetic sickness phenotype at 100 ng/ml administered every 48 to 72 hrs over 14 days by FBCS assay. The settings on record: time 14.0 day.
A further series deals with DNA. As to the kind of experiment: Induction of DNA double strand breaks in human MCF10A cells assessed as significant accumulation of P-CHK1(S345) or P-RPA (S4/S8) by Western blot analysis. The conditions noted are these: MCF10. The essentials:
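Immunoblot of whole-cell lysates (RIPA buffer with protease/phosphatase inhibitors, sonicated, cleared at 4°C) from MCF10A-MYC-ER shRNA lines given 200 nM 4OHT or vehicle plus 1 µg/ml doxycycline every 3 d and harvested at day 9. β-Actin is the loading control and NCS-treated cells the DSB positive control. Signal detected by ECL on film.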

Sequence of Ubiquitin carboxyl-terminal hydrolase 7 (Homo sapiens) (Q93009 whole entry, looked up): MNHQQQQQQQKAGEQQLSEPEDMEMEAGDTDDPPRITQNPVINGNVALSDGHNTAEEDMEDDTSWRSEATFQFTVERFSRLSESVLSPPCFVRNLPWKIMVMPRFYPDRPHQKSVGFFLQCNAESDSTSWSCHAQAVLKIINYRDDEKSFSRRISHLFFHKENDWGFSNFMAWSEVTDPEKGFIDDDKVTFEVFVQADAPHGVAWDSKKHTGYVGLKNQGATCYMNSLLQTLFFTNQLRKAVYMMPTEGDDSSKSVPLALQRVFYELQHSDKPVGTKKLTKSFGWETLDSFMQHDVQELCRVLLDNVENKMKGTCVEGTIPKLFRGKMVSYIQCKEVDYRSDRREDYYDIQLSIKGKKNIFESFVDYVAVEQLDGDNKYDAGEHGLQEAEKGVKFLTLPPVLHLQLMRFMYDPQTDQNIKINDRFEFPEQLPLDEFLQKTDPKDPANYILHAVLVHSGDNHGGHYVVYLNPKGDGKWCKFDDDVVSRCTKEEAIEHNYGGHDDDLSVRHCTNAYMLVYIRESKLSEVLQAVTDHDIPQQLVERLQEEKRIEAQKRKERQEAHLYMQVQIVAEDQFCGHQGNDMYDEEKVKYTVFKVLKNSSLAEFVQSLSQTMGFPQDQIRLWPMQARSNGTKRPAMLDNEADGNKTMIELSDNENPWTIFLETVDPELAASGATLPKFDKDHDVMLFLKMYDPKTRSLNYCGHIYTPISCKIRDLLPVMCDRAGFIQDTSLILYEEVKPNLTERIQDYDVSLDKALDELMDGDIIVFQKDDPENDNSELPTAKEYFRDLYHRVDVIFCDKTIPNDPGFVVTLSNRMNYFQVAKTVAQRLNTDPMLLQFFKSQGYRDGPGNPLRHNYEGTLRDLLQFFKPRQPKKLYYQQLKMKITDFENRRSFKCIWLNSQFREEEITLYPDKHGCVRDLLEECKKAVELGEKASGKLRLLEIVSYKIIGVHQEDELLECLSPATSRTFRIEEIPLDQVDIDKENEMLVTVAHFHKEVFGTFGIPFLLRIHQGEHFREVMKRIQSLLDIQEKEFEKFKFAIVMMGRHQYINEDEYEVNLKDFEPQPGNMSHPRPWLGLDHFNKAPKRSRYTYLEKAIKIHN

With `C[C@@]1(CO)[C@H](O)CC[C@@]2(C)[C@H]1CC[C@H]1C[C@@H]3C[C@@]12CC[C@]3(O)CO`, the inhibition entry in the series on MCF10 [1] and in the series with MCF10 [2] was “inactive” in each case.

On to `CC(=O)c1cc([N+](=O)[O-])c(Sc2cccc(Cl)c2Cl)s1`, for which the fold change (FC) in series [3] was determined as 3. Also, the inhibition entry in series [4] was “Active”.

Take `CC[C@H](C)[C@@H]1NC(=O)CNC(=O)[C@@H]2Cc3c([nH]c4cc(O)ccc34)[S@+]([O-])C[C@H](NC(=O)CNC1=O)C(=O)N[C@@H](CC(N)=O)C(=O)N1C[C@H](O)C[C@H]1C(=O)N[C@@H]([C@@H](C)[C@@H](O)CO)C(=O)N2`: the Activity result in series [5] is reported as “Toxic”. Further, the inhibition entry in the series on MCF10 [6] and in the series on MCF10 [7] was “Active” in each case.

For `CN[C@H]1[C@@H](O[C@@H]2C3CC#C[C@H]4O[C@@]4(C4COC(=O)O4)C#CC3=C[C@H]2OC(=O)c2c(O)ccc3c(C)cc(OC)cc23)O[C@H](C)[C@H](O)[C@@H]1O` (stereo partly drawn), the outcome with DNA was Active.
